Screening results (PubChem)
NPY-Y1 antag: NPY-Y1 receptor antagonists, primary screen, cell-based. HEK293-CNG Y1 cells, membrane potential fluorescence; NPY at EC95, then isoproterenol. inhibition, % at 3.6 µM. hit rate 1% among 200,000. AID 1040, 2008;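 active = inhibition above the campaign mean inhibition of all tested compounds plus 3 SD, cut at about 20% in these data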;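 note: 0% = DMSO wells given NPY plus isoproterenol and 100% = isoproterenol alone without NPY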
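Material: HEK293 Y1/CNG channel cell line | Also added: NPY (25 nM), isoproterenol (1 µM), Ro 20-1724 (25 µM) | Compound: One concentration, 3.6 µM, in 0.4% DMSO | Schedule: 3 h dye uptake, 1 h room-temperature compound, 45 min post-isoproterenol | Signal: Membrane-potential fluorescent dye readout | Read-out: % inhibition of NPY effect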
MDM2 E3 inh: MDM2-luciferase reporter signal enhancers, primary screen, MDM2 E3 ligase inhibitor project, cell-based, luminescence, 1536-well. E3 ubiquitin-protein ligase Mdm2 (Homo sapiens), Q00987. cell-based MDM2 ubiquitination luciferase reporter, 2 h; 0 = plate control, 100 = twice control, blank-subtracted. signal enhancement, % at 5 µM. hit rate 0.11% among 210,000. AID 1230, 2008;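 active = signal enhancement of 30% or more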;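 note: luminescence tracks abundance of the self-degrading MDM2-luciferase fusion protein; higher signal means inhibition of MDM2 E3 ligase activity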
Target sequence (Q00987 whole entry, looked up, the tested form may be a part): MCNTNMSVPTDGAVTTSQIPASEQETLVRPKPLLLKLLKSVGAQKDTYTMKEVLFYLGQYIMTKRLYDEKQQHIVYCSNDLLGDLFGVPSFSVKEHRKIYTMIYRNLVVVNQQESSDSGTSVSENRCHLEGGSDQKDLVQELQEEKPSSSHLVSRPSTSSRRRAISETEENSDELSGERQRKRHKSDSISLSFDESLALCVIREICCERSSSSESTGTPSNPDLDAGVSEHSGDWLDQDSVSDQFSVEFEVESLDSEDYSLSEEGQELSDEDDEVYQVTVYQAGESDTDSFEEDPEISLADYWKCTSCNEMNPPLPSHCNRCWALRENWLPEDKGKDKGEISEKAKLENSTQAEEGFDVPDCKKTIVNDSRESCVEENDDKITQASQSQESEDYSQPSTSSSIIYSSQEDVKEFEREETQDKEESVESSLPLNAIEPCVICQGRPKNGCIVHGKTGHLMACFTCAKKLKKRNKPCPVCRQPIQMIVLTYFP
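Test system: mammalian cells stably expressing self-ubiquitinating, self-degrading MDM2 E3–luciferase fusion; Amount: 2000 cells in each well; Medium: DMEM; Schedule: 4 h settle plus 2 h compound, 37 °C; Technique: SteadyLite luciferase luminescence after 15 min room-temperature reagent incubation; Benchmarks: plate control and blank wells.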
NPY2 pot ag: NPY-Y2 potentiators or agonists, primary screen, cell-based. Neuropeptide Y receptor type 2 (Homo sapiens), P49146. cells expressing NPY-Y2, potentiator/agonist read-out. activation, % at 3.6 µM. hit rate 0.45% among 220,000. AID 1359, 2008; in the data active = activation above about 27%;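 note: cells stimulated with NPY near EC25 plus isoproterenol at EC100; 0% = vehicle plus submaximal agonist and 100% = vehicle plus saturating agonist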
NPY-Y1 PAM-ag: NPY-Y1 receptor potentiators or agonists, primary screen, cell-based; hit rate 0.37% among 220,000; NPY-Y1 expressing cells, potentiator/agonist activation; Neuropeptide Y receptor type 1 (Homo sapiens), P25929; activation, % at 3.6 µM; in the data active = activation above about 33%, passing the limit was not always enough;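 note: cells stimulated with NPY at EC10 then isoproterenol at EC100; 0% = low agonist plus stimulus and 100% = saturating agonist plus stimulus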
Measles CPE: compounds protecting cells from measles virus cytopathic effect, primary screen, measles RdRp inhibitor project, single point, MLSMR library, absorbance | Measles virus-infected cells, CPE protection | hit rate 1.5% among 140,000 | protection (pct of control), % at 4 µM; in the data active = protection mostly above about 24%, no sharp cut-off; inactive = mostly below about 26%
NPY-Y2 antag: NPY-Y2 receptor antagonists, primary screen, cell-based | Neuropeptide Y receptor type 2 (Homo sapiens), P49146 | NPY-Y2 expressing cells, antagonist mode | inhibition, % at 2.7 µM | hit rate 0.99% among 140,000; in the data active = inhibition above about 17%;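 note: 0% = vehicle with agonist challenge and 100% = reference antagonist with challenge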
* = called active by the depositor. The list is not random: actives were taken first. Their share in the collection is about 2.8%.

Cc1ccc(NS(=O)(=O)c2ccc(CCC(=O)NCCCOC(C)C)cc2)cc1 was read as NPY-Y1 antag 0, MDM2 E3 inh 8, NPY2 pot ag 1, NPY-Y1 PAM-ag 12, Measles CPE 25* and NPY-Y2 antag 2.
`O=C(C[n+]1ccc2ccccc2c1)c1ccc(NC(=O)c2ccccc2)cc1` gave NPY-Y1 antag -3, MDM2 E3 inh -2, NPY2 pot ag -10 and NPY-Y1 PAM-ag -7.
Screening COc1ccc(CNCCC(c2ccccc2)c2ccc3c(c2)OCO3)cc1 (stereo unspecified) returned NPY-Y1 antag 34*, MDM2 E3 inh -12, NPY2 pot ag -3, NPY-Y1 PAM-ag 6, Measles CPE 5 and NPY-Y2 antag 17*.
`CCOC(=O)CSc1nc2ccccc2c(=O)n1CC(C)C` gave NPY-Y1 antag 20*, MDM2 E3 inh -15, NPY2 pot ag -28 and NPY-Y1 PAM-ag -24.
Screening O=C(Nc1ccc(CN2CCCCC2)cc1)c1cccc(Br)c1 returned NPY-Y1 antag 2, MDM2 E3 inh -12, NPY2 pot ag 56*, NPY-Y1 PAM-ag 43*, Measles CPE 6 and NPY-Y2 antag 5.
Screening C=CCNC(=O)/C(C#N)=C\c1cc(Cl)c(O)c(OCC)c1 returned NPY-Y1 antag 4, MDM2 E3 inh -12, NPY2 pot ag -24, NPY-Y1 PAM-ag -17, Measles CPE 14 and NPY-Y2 antag 1.
For C=C(C)Cn1c(CCCNC(=O)CCC)nc2ccccc21 the results were NPY-Y1 antag 0, MDM2 E3 inh -7, NPY2 pot ag 2, NPY-Y1 PAM-ag 11, Measles CPE 2 and NPY-Y2 antag 2.
Screening Cc1ccc(C)c(N2CC(C(=O)O)CC2=O)c1 (stereo unspecified) returned NPY-Y1 antag 0, MDM2 E3 inh -11, NPY2 pot ag 5 and NPY-Y1 PAM-ag -4.
Screening CC(C)(C)c1ccc(C(=O)NNC(=O)C2CCCCC2)cc1 returned NPY-Y1 antag 11, MDM2 E3 inh -2, NPY2 pot ag 11, NPY-Y1 PAM-ag 7, Measles CPE 2 and NPY-Y2 antag -1.
For CCOCC(=O)N1CCc2ccccc21 the results were NPY-Y1 antag 0, MDM2 E3 inh 2, NPY2 pot ag 7, NPY-Y1 PAM-ag -12, Measles CPE 14 and NPY-Y2 antag 2.
Cc1cccc(C(C)Nc2ccc([N+](=O)[O-])cn2)c1 (stereo unspecified) was read as NPY-Y1 antag 1, MDM2 E3 inh -49, NPY2 pot ag 4, NPY-Y1 PAM-ag 7, Measles CPE 43* and NPY-Y2 antag 2.
For COc1cccc(NC(=O)NCc2c(-c3ccccc3)noc2C)c1 the results were MDM2 E3 inh 1, NPY2 pot ag 12 and NPY-Y1 PAM-ag 15.
For Cc1nc2ncnn2c(C)c1CCC(=O)N1CCc2ccccc21 the results were NPY-Y1 antag 3, MDM2 E3 inh -8, NPY2 pot ag -4, NPY-Y1 PAM-ag -3, Measles CPE 40* and NPY-Y2 antag 3.
Screening CCCn1c(=N)n(CC(O)c2ccc(C)cc2)c2ccccc21 (stereo unspecified) returned MDM2 E3 inh -7, NPY2 pot ag -29 and NPY-Y1 PAM-ag -12.
Screening Cc1cc(O)c(C(C)C)cc1C1(c2cc(C(C)C)c(O)cc2C)OC(=O)c2ccccc21 returned NPY2 pot ag 70* and NPY-Y1 PAM-ag 76*.
For CCCCC(=O)Nc1nc2c(OC)cc([N+](=O)[O-])cc2s1 the results were NPY-Y1 antag -11, MDM2 E3 inh -12, NPY2 pot ag 33* and NPY-Y1 PAM-ag 39*.
For CC(C)Cc1c(O)nc(SCCN2CCOCC2)[nH]c1=O the results were NPY-Y1 antag -5, MDM2 E3 inh -9, NPY2 pot ag 12, NPY-Y1 PAM-ag -12, Measles CPE 72* and NPY-Y2 antag 3.
For CC(=O)c1sc(NC(=O)c2ccc(Cn3cc(Br)cn3)o2)nc1C the results were NPY-Y1 antag -13, MDM2 E3 inh 12, NPY2 pot ag 48*, NPY-Y1 PAM-ag 46*, Measles CPE 4 and NPY-Y2 antag -6.
`O=C(CN1CCCC1)Nc1ccc(-c2nc3cc(NC(=O)CN4CCCC4)ccc3o2)cc1` gave NPY-Y1 antag 17, MDM2 E3 inh -21, NPY2 pot ag -17, NPY-Y1 PAM-ag -61, Measles CPE 6 and NPY-Y2 antag 10.
For OC(CNCCc1ccc(C(F)(F)F)cc1)COc1cccc2ccccc12 (stereo unspecified) the results were NPY-Y1 antag -8, MDM2 E3 inh 0, NPY2 pot ag 46*, NPY-Y1 PAM-ag 60*, Measles CPE 5 and NPY-Y2 antag 6.
For Cc1ccc(F)cc1CNC(=O)c1cc(COc2ccc3ncccc3c2)on1 the results were NPY-Y1 antag 0, MDM2 E3 inh -11, NPY2 pot ag 23 and NPY-Y1 PAM-ag 4.
CCN1CCN(CCCOc2ccccc2-c2ccccc2)CC1 was read as NPY-Y1 antag 8, MDM2 E3 inh 17, NPY2 pot ag -27 and NPY-Y1 PAM-ag -37.
`O=C(Nc1cc(C(F)(F)F)cc(C(F)(F)F)c1)c1ccc(Cn2cc(C(F)(F)F)ccc2=O)cc1` gave NPY-Y1 antag 2, MDM2 E3 inh 18, NPY2 pot ag -1, NPY-Y1 PAM-ag 17, Measles CPE 3 and NPY-Y2 antag 1.
`Clc1ccc(COn2c(-c3ccccc3)nc3ccccc32)cc1` gave NPY-Y1 antag 54*, MDM2 E3 inh -2, NPY2 pot ag -77, NPY-Y1 PAM-ag -111, Measles CPE 4 and NPY-Y2 antag 37*.
For N#Cc1c(N)nc2c3c(sc(=N)c2c1N)NC(=O)CC3c1ccccc1 (stereo unspecified) the results were NPY-Y1 antag 23*, MDM2 E3 inh -6, NPY2 pot ag -19, NPY-Y1 PAM-ag -30, Measles CPE 12 and NPY-Y2 antag 19*.
`CC(=O)c1ccccc1NC(=O)CSc1nnc2ccccn12` gave NPY-Y1 antag 3, MDM2 E3 inh -37, NPY2 pot ag -3, NPY-Y1 PAM-ag 0, Measles CPE 7 and NPY-Y2 antag 0.
